Data taken from ChEMBL document CHEMBL1123783, “Synthesis and anticonvulsant activity of analogues of 4-amino-N-(1-phenylethyl)benzamide” (J Med Chem, 1987).

Key:
Mus musculus [1] = assay: Compound was evaluated for anticonvulsant activity against subcutaneous pentylenetetrazole-induced convulsions after 4 hr; C is inactive at 300 mg/kg.; type: functional, organism-based; parameters: dose 300 mg/kg
Procedure, shortened: (§1)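 Male Carworth Farms number-one mice were dosed ip in 30% PEG 400, at 30, 100 or 300 mg/kg (sometimes 600 mg/kg). Pentylenetetrazole, 85 mg/kg as a 0.5% solution, was injected subcutaneously in the posterior midline. Protection meant no episode of clonic spasms lasting at least 5 s during a 30-min observation period.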

Mus musculus [2] = assay: Compound was evaluated for toxicity by rotarod assay method after 4 hr; C is inactive at 300 mg/kg.; type: organism-based; parameters: dose 300 mg/kg; conditions: in vivo
Procedure, shortened: (§2)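 Male Carworth Farms number-one mice received test compound intraperitoneally in 30% polyethylene glycol 400 at 30, 100 and 300 mg/kg, with 600 mg/kg in some cases. Neurological deficit was read at 30 min or 4 h after dosing on a 1-in.-diameter knurled plastic rod turning at 6 rpm. Toxicity was scored as failure to stay on the rod for 1 min.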

Mus musculus [3] = assay: Compound was evaluated for anticonvulsant activity against maximal electric shock (MES) induced convulsions after 30 minutes; C is inactive at 300 mg/kg.; type: functional, organism-based; parameters: dose 300 mg/kg
Mus musculus [4] = assay: Compound was evaluated for toxicity by rotarod assay method after 30 minutes; C is inactive at 300 mg/kg.; type: organism-based; parameters: dose 300 mg/kg; conditions: in vivo, 0.5 h; procedure, shortened: as §2
Mus musculus [5] = assay: Compound was evaluated for anticonvulsant activity against maximal electric shock (MES) induced convulsions after 4 hr; C is inactive at 300 mg/kg.; type: functional, organism-based; parameters: dose 300 mg/kg
Mus musculus [6] = assay: Compound was evaluated for anticonvulsant activity against subcutaneous pentylenetetrazole-induced convulsions after 30 minutes;C is inactive at 300 mg/kg.; type: functional, organism-based; parameters: dose 300 mg/kg; procedure, shortened: as §1
Mus musculus [7] = assay: Compound was evaluated for toxicity by rotarod assay method after 4 hr; C indicates no activity at 300 mg/kg.; type: organism-based; parameters: dose 300 mg/kg; conditions: in vivo; procedure, shortened: as §2
[8] = Protective index is the ratio of TD50 to ED50; type: ADME; conditions: read-out: Protective index
Procedure, shortened: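 Protective index was calculated as rotorod TD50 divided by anti-MES ED50. Both were graphical median doses from ip dosing in 30% PEG 400 in male Carworth Farms mice.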

Mus musculus [9] = assay: Compound was evaluated for anticonvulsant activity against maximal electric shock (MES) induced convulsions after 4 hr; C indicates no activity at 300 mg/kg.; type: functional, organism-based; parameters: dose 300 mg/kg
Mus musculus [10] = assay: Compound was evaluated for anticonvulsant activity against subcutaneous pentylenetetrazole-induced convulsions after 30 minutes; C indicates no activity at 300 mg/kg.; type: functional, organism-based; parameters: dose 300 mg/kg; procedure, shortened: as §1
Mus musculus [11] = assay: Compound was evaluated for anticonvulsant activity against subcutaneous pentylenetetrazole-induced convulsions after 4 hr; C indicates no activity at 300 mg/kg.; type: functional, organism-based; parameters: dose 300 mg/kg; procedure, shortened: as §1
Mus musculus [12] = species on record: Mus musculus; assay: Compound was evaluated for anticonvulsant activity against maximal electric shock induced seizures; type: functional
Procedure, shortened: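 Male Carworth Farms number-one mice received the compound ip in 30% polyethylene glycol 400 before maximal electroshock testing, at several dose levels. The median effective dose (ED50) was obtained by the graphical method.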

[13] = Compound was evaluated for anticonvulsant activity by rotarod procedure; type: ADME, organism-based; conditions: mouse, in vivo
Procedure, shortened: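 Male Carworth Farms mice were dosed ip in 30% PEG 400 and then placed on a knurled plastic rod 1 in. in diameter, rotating at 6 rpm. Neurotoxicity was failure to stay on the rod for 1 min. TD50 was derived graphically.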

Mus musculus [14] = assay: Compound was evaluated for toxicity by rotarod assay method after 30 minutes at a dose of 100 mg/kg; type: organism-based; parameters: dose 100 mg/kg; conditions: in vivo, 0.5 h; procedure, shortened: as §2
Mus musculus [15] = assay: Compound was evaluated for anticonvulsant activity against maximal electric shock (MES) induced convulsions after 30 minutes at a dose of 30 mg/kg; type: functional
Mus musculus [16] = assay: Compound was evaluated for anticonvulsant activity against maximal electric shock (MES) induced convulsions after 30 minutes;C is inactive at 300 mg/kg.; type: functional, organism-based; parameters: dose 300 mg/kg
Mus musculus [17] = assay: Compound was evaluated for anticonvulsant activity against maximal electric shock (MES) induced convulsions after 4 hr at a dose of 100 mg/kg; type: functional
Mus musculus [18] = assay: Compound was evaluated for anticonvulsant activity against subcutaneous pentylenetetrazole-induced convulsions; type: functional; conditions: sc; procedure, shortened: as §1
Mus musculus [19] = assay: Compound was evaluated for toxicity by rotarod assay method after 4 hr at a dose of 300 mg/kg; type: organism-based; parameters: dose 300 mg/kg; conditions: in vivo; procedure, shortened: as §2
Mus musculus [20] = assay: Compound was evaluated for anticonvulsant activity against subcutaneous pentylenetetrazole-induced convulsions after 4 hr at a dose of 300 mg/kg; type: functional; procedure, shortened: as §1
Mus musculus [21] = assay: Compound was evaluated for anticonvulsant activity against subcutaneous pentylenetetrazole-induced convulsions after 30 minutes at a dose of 300 mg/kg; type: functional; procedure, shortened: as §1
Mus musculus [22] = assay: Compound was evaluated for anticonvulsant activity against maximal electric shock (MES) induced convulsions after 30 minutes at a dose of 100 mg/kg; type: functional
Mus musculus [23] = assay: Compound was evaluated for toxicity by rotarod assay method after 30 minutes at a dose of 300 mg/kg; type: organism-based; parameters: dose 300 mg/kg; conditions: in vivo, 0.5 h; procedure, shortened: as §2
Mus musculus [24] = assay: Compound was evaluated for anticonvulsant activity against maximal electric shock (MES) induced convulsions after 30 minutes; C indicates no activity at 300 mg/kg.; type: functional, organism-based; parameters: dose 300 mg/kg
Mus musculus [25] = assay: Compound was evaluated for toxicity by rotarod assay method after 30 minutes; C indicates no activity at 300 mg/kg.; type: organism-based; parameters: dose 300 mg/kg; conditions: in vivo, 0.5 h; procedure, shortened: as §2
Mus musculus [26] = assay: Compound was evaluated for anticonvulsant activity against subcutaneous pentylenetetrazole-induced convulsions after 4 hr at a dose of 100 mg/kg; type: functional; procedure, shortened: as §1
Mus musculus [27] = assay: Compound was evaluated for anticonvulsant activity against subcutaneous pentylenetetrazole-induced convulsions after 30 minutes; D indicates no activity at 100 mg/kg; type: functional, organism-based; parameters: dose 100 mg/kg; procedure, shortened: as §1
Mus musculus [28] = assay: Compound was evaluated for anticonvulsant activity against subcutaneous pentylenetetrazole-induced convulsions after 4 hr; D indicates no activity at 100 mg/kg; type: functional, organism-based; parameters: dose 100 mg/kg; procedure, shortened: as §1
Mus musculus [29] = assay: Compound was evaluated for toxicity by rotarod assay method after 4 hr at a dose of 100 mg/kg; type: organism-based; parameters: dose 100 mg/kg; conditions: in vivo; procedure, shortened: as §2

Row | SMILES | Activity (Mus musculus [1]) | Toxicity (Mus musculus [2]) | Toxicity (Mus musculus [4]) | Activity (Mus musculus [5]) | Activity (Mus musculus [6]) | Toxicity (Mus musculus [7]) | selectivity ratio [8] | Activity (Mus musculus [9]) | Activity (Mus musculus [10]) | Activity (Mus musculus [11]) | ED50 (Mus musculus [12]) [mg/kg] | TD50 [13] [mg/kg] | Toxicity (Mus musculus [14]) | Activity (Mus musculus [16]) | also measured
1 | CCOC(=O)Nc1ccc(C(=O)NC(C)c2ccccc2)cc1 (stereo not drawn) | No activity at 300 mg/kg | No activity at 300 mg/kg | No activity at 300 mg/kg | No activity at 300 mg/kg | No activity at 300 mg/kg |  |  |  |  |  |  |  |  |  | Activity (Mus musculus [3]): No activity at 300 mg/kg
2 | CC(NCc1ccc(N)cc1)c1ccccc1 (stereo not drawn) |  |  |  |  |  | No activity at 300 mg/kg | 1.4 | No activity at 300 mg/kg | No activity at 300 mg/kg | No activity at 300 mg/kg | 11.1 | 15.5 | 3 |  | Activity (Mus musculus [15]): 4
3 | CC(=O)Nc1ccc(C(=O)NC(C)c2ccccc2)cc1 (stereo not drawn) | No activity at 300 mg/kg | No activity at 300 mg/kg | No activity at 300 mg/kg | No activity at 300 mg/kg | No activity at 300 mg/kg |  |  |  |  |  |  |  |  | No activity at 300 mg/kg | 
4 | CCC(NC(=O)c1ccc(N)cc1)c1ccccc1 (stereo not drawn) |  |  |  |  |  |  | 1.76 |  |  |  | 54.3 | 95.4 | 3 |  | Activity (Mus musculus [17]): 3; ED50 (Mus musculus [18]): 54.1 mg/kg; Toxicity (Mus musculus [19]): 2; Activity (Mus musculus [20]): 2; Activity (Mus musculus [21]): 2; Activity (Mus musculus [22]): 3
5 | CC(NC(=O)c1ccc(N(C)C)cc1)c1ccccc1 (stereo not drawn) | No activity at 300 mg/kg | No activity at 300 mg/kg | No activity at 300 mg/kg | No activity at 300 mg/kg | No activity at 300 mg/kg |  |  |  |  |  |  |  |  | No activity at 300 mg/kg | 
6 | CC(NCc1cccc(N)c1)c1ccccc1 (stereo not drawn) |  |  |  |  |  | No activity at 300 mg/kg | 1.53 | No activity at 300 mg/kg | No activity at 300 mg/kg | No activity at 300 mg/kg | 32.4 | 49.7 |  |  | Toxicity (Mus musculus [23]): 2; Activity (Mus musculus [22]): 3
7 | CNc1ccc(C(=O)NCc2ccccc2)cc1 | No activity at 300 mg/kg | No activity at 300 mg/kg | No activity at 300 mg/kg | No activity at 300 mg/kg | No activity at 300 mg/kg |  |  |  |  |  |  |  |  | No activity at 300 mg/kg | 
8 | CCOC(=O)C(=O)Nc1ccc(C(=O)NC(C)c2ccccc2)cc1 (stereo not drawn) |  |  |  |  |  | No activity at 300 mg/kg |  | No activity at 300 mg/kg | No activity at 300 mg/kg | No activity at 300 mg/kg |  |  |  |  | Activity (Mus musculus [24]): No activity at 300 mg/kg; Toxicity (Mus musculus [23]): 2
9 | COc1ccc(C(C)NC(=O)c2ccc(N)cc2)cc1 (stereo not drawn) |  |  |  |  |  | No activity at 300 mg/kg |  | No activity at 300 mg/kg | No activity at 300 mg/kg |  |  |  |  |  | Activity (Mus musculus [24]): No activity at 300 mg/kg; Toxicity (Mus musculus [25]): No activity at 300 mg/kg; Activity (Mus musculus [26]): 3
10 | CNCc1ccc(C(=O)NC(C)c2ccccc2)cc1 (stereo not drawn) |  |  |  |  |  |  | 1.66 |  |  |  | 13.5 | 22.4 | 3 |  | Activity (Mus musculus [27]): No activity at 100 mg/kg; Activity (Mus musculus [17]): 3; Activity (Mus musculus [28]): No activity at 100 mg/kg; Activity (Mus musculus [15]): 4; Toxicity (Mus musculus [29]): 3
